Test results reported in ChEMBL document CHEMBL1139738, “Pyridine-3-propanoic acids: Discovery of dual PPARalpha/gamma agonists as antidiabetic agents” (Bioorg Med Chem Lett, 2006).

Assays:
[1] = target: T1, Peroxisome proliferator-activated receptor alpha (Homo sapiens, UniProt Q07869); test: Agonist activity at human PPAR alpha in a HepG2 cells by PPAR-GAL4 transactivation assay; format: functional, cell-based
T1 sequence (Q07869 whole entry): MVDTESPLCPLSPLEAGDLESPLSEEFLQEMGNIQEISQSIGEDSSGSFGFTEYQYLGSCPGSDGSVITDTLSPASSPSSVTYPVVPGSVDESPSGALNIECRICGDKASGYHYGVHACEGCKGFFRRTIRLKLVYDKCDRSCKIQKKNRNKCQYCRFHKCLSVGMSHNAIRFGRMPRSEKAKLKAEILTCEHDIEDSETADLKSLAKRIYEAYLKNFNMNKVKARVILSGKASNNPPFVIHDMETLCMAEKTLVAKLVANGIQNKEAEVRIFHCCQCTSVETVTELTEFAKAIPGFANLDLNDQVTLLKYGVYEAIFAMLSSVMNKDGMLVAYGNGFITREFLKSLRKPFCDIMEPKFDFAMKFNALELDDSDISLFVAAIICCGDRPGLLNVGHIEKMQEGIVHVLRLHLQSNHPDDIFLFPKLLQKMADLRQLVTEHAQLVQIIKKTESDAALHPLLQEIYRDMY

[2] = target: T2, Peroxisome proliferator-activated receptor alpha (Homo sapiens) (UniProt Q07869); test: Agonist activity at human PPAR alpha in a HepG2 cells by PPAR-GAL4 transactivation assay relative to GW-2331; format: functional, cell-based
T2 sequence (whole entry): T1 sequence (Q07869 whole entry)

[3] = target: T1, Peroxisome proliferator-activated receptor alpha; test: Displacement of radiolabeled GW-2331 from human PPAR alpha by SPA binding assay
[4] = tested on: Mus musculus; test: Reduction of plasma triglycerides in orally dosed db/db mouse at 1 mg/kg after 8 days relative to control; format: functional; design: scale not given: the % may be the effect or the level left; details: route oral
In short: (§1)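 Male db/db mice, 7 weeks old, with lean controls, given vehicle or compound by oral gavage once daily for 8 days. Plasma glucose, triglycerides, hematocrit and body weight measured before dosing on day −1 and 2 h post-dose on day 8. Percent change is expressed versus vehicle control, with significance at p < 0.05.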

[5] = Clearance in iv dosed Sprague-Dawley rat; format: ADME, organism-based; details: in vivo
In short: (§2)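 Pharmacokinetics in male Sprague–Dawley rats given iv and oral doses. Outputs are iv clearance (mL/min/kg), oral half-life, dose-normalized oral AUC (h μg/mL) and oral bioavailability (%).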

[6] = tested on: Mus musculus; test: Reduction of plasma glucose in orally dosed db/db mouse at 1 mg/kg after 8 days relative to control; format: functional; design: scale not given: the % may be the effect or the level left; details: route oral; in short: as §1
[7] = Half life in orally dosed Sprague-Dawley rat; format: ADME, organism-based; details: in vivo, po; in short: as §2
[8] = tested on: Mus musculus; test: Increase in body weight in orally dosed db/db mouse at 1 mg/kg after 8 days relative to control; format: functional; details: route oral; in short: as §1
[9] = tested on: Mus musculus; test: Reduction of hematocrit in orally dosed db/db mouse at 1 mg/kg after 8 days relative to control; format: functional; design: scale not given: the % may be the effect or the level left; details: route oral; in short: as §1
[10] = tested on: Mus musculus; test: Reduction of hematocrit in orally dosed db/db mouse at 0.03 mg/kg after 8 days relative to control; format: functional; design: scale not given: the % may be the effect or the level left; details: route oral; in short: as §1
[11] = tested on: Mus musculus; test: Increase in body weight in orally dosed db/db mouse at 0.03 mg/kg after 8 days relative to control; format: functional; details: route oral; in short: as §1
[12] = tested on: Mus musculus; test: Reduction of plasma glucose in orally dosed db/db mouse at 0.03 mg/kg after 8 days relative to control; format: functional; design: scale not given: the % may be the effect or the level left; details: route oral; in short: as §1
[13] = tested on: Mus musculus; test: Reduction of plasma triglycerides in orally dosed db/db mouse at 0.03 mg/kg after 8 days relative to control; format: functional; design: scale not given: the % may be the effect or the level left; details: route oral; in short: as §1
[14] = Oral bioavailability in Sprague-Dawley rat; format: ADME, organism-based; details: in vivo; in short: as §2
[15] = target: T3, Peroxisome proliferator-activated receptor gamma (Homo sapiens, UniProt P37231); test: Displacement of radiolabeled darglitazone from human PPAR gamma by SPA binding assay
T3 sequence (P37231 whole entry): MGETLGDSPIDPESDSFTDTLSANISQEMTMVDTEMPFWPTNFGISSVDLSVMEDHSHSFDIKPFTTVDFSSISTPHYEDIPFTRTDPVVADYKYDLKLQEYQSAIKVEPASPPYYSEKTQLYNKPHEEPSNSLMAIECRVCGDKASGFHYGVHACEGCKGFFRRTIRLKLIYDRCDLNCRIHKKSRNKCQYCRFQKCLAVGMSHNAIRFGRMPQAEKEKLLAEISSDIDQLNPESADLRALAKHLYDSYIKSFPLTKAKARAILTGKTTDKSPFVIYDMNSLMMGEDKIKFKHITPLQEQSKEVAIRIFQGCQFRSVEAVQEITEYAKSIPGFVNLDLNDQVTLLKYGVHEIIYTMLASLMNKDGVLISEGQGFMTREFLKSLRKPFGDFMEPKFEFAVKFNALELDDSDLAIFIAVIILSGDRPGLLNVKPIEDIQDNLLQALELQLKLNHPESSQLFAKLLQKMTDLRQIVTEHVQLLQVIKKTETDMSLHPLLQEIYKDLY

[16] = target: T3, Peroxisome proliferator-activated receptor gamma; test: Agonist activity at human PPAR gamma in a HepG2 cells by PPAR-GAL4 transactivation assay; format: functional, cell-based
[17] = target: T2, Peroxisome proliferator-activated receptor alpha (Homo sapiens); test: Displacement of radiolabeled GW-2331 from human PPAR alpha by SPA assay at 100 uM
In short: (§3)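 Scintillation proximity assay on human PPARα using radiolabelled GW2331 as the displaced ligand, following published procedures. Single-concentration lines report percent displacement at the stated test concentration; Ki was determined for compounds with a full curve.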

[18] = target: T2, Peroxisome proliferator-activated receptor alpha (Homo sapiens); test: Displacement of radiolabeled GW-2331 from human PPAR alpha by SPA assay at 11 uM; in short: as §3
[19] = target: T4, Peroxisome proliferator-activated receptor gamma (Homo sapiens) (UniProt P37231); test: Displacement of radiolabeled darglitazone from human PPAR gamma at 100 uM by SPA assay
T4 sequence (whole entry): T3 sequence (P37231 whole entry)
In short: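 Scintillation proximity assay on human PPARγ using radiolabelled darglitazone as the displaced ligand, following published procedures. Single-concentration lines report percent displacement at the stated test concentration; Ki was determined for compounds with a full curve.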

| Compound | EC50 [1] | %max [2] | Ki [3] | further results |
| --- | --- | --- | --- | --- |
| Cc1oc(-c2ccc(C(F)(F)F)cc2)nc1CCOc1ccc(CC2(C(=O)O)CCCO2)cn1 (stereo unspecified) | 11 nM | 143% | 21 nM |  |
| Cc1ccc(-c2nc(CCOc3ccc(CC4(C(=O)O)CCCO4)cn3)c(C)o2)cc1 (stereo unspecified) | 23 nM | 84% | 31 nM |  |
| Cc1oc(-c2cccc(Cl)c2)nc1CCOc1ccc(CC2(C(=O)O)CCCO2)cn1 (stereo unspecified) | 46 nM | 117% | 99 nM |  |
| Cc1oc(-c2ccccc2)nc1CCOc1ccc(CC2(C(=O)O)CCCCO2)cn1 (stereo unspecified) | 228 nM | 96% | 78 nM |  |
| Cc1oc(-c2ccccc2)nc1CCOc1ccc(C[C@]2(C(=O)O)CCCO2)cn1 | 165 nM | 89% | 32 nM | Activity [4]: 147%; clearance [5]: 2.5 mL/min/kg; Activity [6]: 99%; half-life [7]: 282 min; Activity [8]: 15.7%; Activity [9]: 8.7%; Activity [10]: 7.2%; Activity [11]: 11.7%; Activity [12]: 37%; Activity [13]: 67%; bioavailability [14]: 59% |
| COc1cccc(-c2nc(CCOc3ccc(CC4(C(=O)O)CCCO4)cn3)c(C)o2)c1 (stereo unspecified) | 90 nM | 104% | 215 nM |  |
| Cc1oc(-c2ccccc2)nc1CCOc1ccc(CC(C(=O)O)C(C)C)cn1 (stereo unspecified) | 426 nM | 93% | 4100 nM |  |
| CCC(Cc1ccc(OCCc2nc(-c3ccccc3)oc2C)nc1)C(=O)O (stereo unspecified) | 150 nM | 106% | 1300 nM |  |
| CN(CCOc1ccc(CC2SC(=O)NC2=O)cc1)c1ccccn1 (stereo unspecified) |  | 6% |  |  |
| Cc1oc(-c2cccc(C(F)(F)F)c2)nc1CCOc1ccc(CC2(C(=O)O)CCCO2)cn1 (stereo unspecified) | 8 nM | 81% | 100 nM |  |
| CCOC(CC)(Cc1ccc(OCCc2nc(-c3ccccc3)oc2C)nc1)C(=O)O (stereo unspecified) | 4670 nM | 64% | 15100 nM | Ki [15]: 14400 nM; EC50 [16]: 2810 nM |
| CCOC(Cc1ccc(OCCc2nc(-c3ccccc3)oc2C)nc1)C(=O)O (stereo unspecified) | 33 nM | 96% | 43 nM |  |
| Cc1oc(-c2ccccc2)nc1CCOc1ccc(CC(C(=O)O)C(C)(C)C)cn1 (stereo unspecified) |  |  | 9400 nM | Ki [15]: 12000 nM |
| Cc1oc(-c2ccccc2)nc1CCOc1ccc(CC(C)(C)C(=O)O)cn1 | 534 nM | 112% | 6800 nM |  |
| Cc1oc(-c2ccccc2)nc1CCOc1ccc(CC2(C(=O)O)CCOC2)cn1 (stereo unspecified) |  |  |  | inhibition [17]: 33%; Ki [15]: 17000 nM |
| Cc1oc(-c2ccccc2)nc1CCOc1ccc(CC2(C(=O)O)CC2)cn1 | 6150 nM | 39% |  | inhibition [17]: 44% |

| Compound | EC50 [1] | %max [2] | Ki [3] | further results |
| --- | --- | --- | --- | --- |
| Cc1oc(-c2ccccc2)nc1CCOc1ccc(CC2(C(=O)O)CCOCC2)cn1 |  |  |  | inhibition [18]: 2%; Activity [19]: 32% |
| COC(Cc1ccc(OCCc2nc(-c3ccccc3)oc2C)nc1)C(=O)O (stereo unspecified) | 83 nM | 95% | 180 nM |  |
| Cc1oc(-c2ccccc2)nc1CCOc1ccc(CC2(C(=O)O)CCCO2)cn1 (stereo unspecified) | 48 nM | 106% | 78 nM |  |
| Cc1oc(-c2ccccc2)nc1CCOc1ccc(CC(CC(C)C)C(=O)O)cn1 (stereo unspecified) | 1720 nM | 98% | 430 nM | Ki [15]: 360 nM; EC50 [16]: 1650 nM |
| CCCC(Cc1ccc(OCCc2nc(-c3ccccc3)oc2C)nc1)C(=O)O (stereo unspecified) | 770 nM | 92% | 880 nM |  |
| Cc1cccc(-c2nc(CCOc3ccc(CC4(C(=O)O)CCCO4)cn3)c(C)o2)c1 (stereo unspecified) | 134 nM | 86% | 277 nM |  |
| Cc1oc(-c2ccccc2)nc1CCCOc1ccc(CC2(C(=O)O)CCCO2)cn1 (stereo unspecified) |  |  | 1840 nM | Ki [15]: 810 nM |
| COC(Cc1ccc(OCCc2ccc(Oc3cccc(Cl)c3)cc2C)nc1)C(=O)O (stereo unspecified) | 133 nM | 100% | 13 nM | Ki [15]: 15 nM; EC50 [16]: 50 nM |
| Cc1oc(-c2ccc(Cl)cc2)nc1CCOc1ccc(CC2(C(=O)O)CCCO2)cn1 (stereo unspecified) | 10 nM | 87% | 14 nM |  |
| Cc1oc(-c2ccccc2)nc1CCOc1ccc(CC2(C(=O)O)CCC2)cn1 | 238 nM | 94% | 633 nM | Ki [15]: 394 nM; EC50 [16]: 125 nM |
| Cc1oc(-c2ccc(C#N)cc2)nc1CCOc1ccc(CC2(C(=O)O)CCCO2)cn1 (stereo unspecified) | 31 nM | 167% | 314 nM | Ki [15]: 334 nM; EC50 [16]: 28 nM |
| Cc1oc(-c2ccccc2)nc1CCOc1ccc(CC(C)C(=O)O)cn1 (stereo unspecified) | 287 nM | 93% | 3000 nM |  |
| Cc1oc(-c2ccccc2)nc1CCOc1ccc(CC2(C(=O)O)CCCCC2)cn1 |  |  | 8300 nM |  |
| COc1ccc(-c2nc(CCOc3ccc(CC4(C(=O)O)CCCO4)cn3)c(C)o2)cc1 (stereo unspecified) | 486 nM | 96% | 65 nM |  |
| COC(C)(Cc1ccc(OCCc2nc(-c3ccccc3)oc2C)nc1)C(=O)O (stereo unspecified) | 144 nM | 106% | 330 nM |  |
